These results are taken from PMC6873108 (Journal of Medicinal Chemistry, 2019).

Data set [1] has as its system P. aeruginosa PA14. As to conditions: vs DMSO control; cited from earlier work.
Data set [2] deals with T1, LecBPA14 (Pseudomonas aeruginosa, UniProt A0A0H2ZE85).
T1 sequence (A0A0H2ZE85 2-115): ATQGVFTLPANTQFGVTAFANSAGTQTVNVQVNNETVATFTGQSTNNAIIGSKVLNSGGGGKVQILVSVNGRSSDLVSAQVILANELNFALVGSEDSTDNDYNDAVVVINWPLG
As to conditions: read-out: LecBPA14 IC50; previously published; cited from earlier work.

For data set [3] the following is noted: mice; as reported; cited from earlier work.
The conditions of data set [4]: cited from earlier work.
Data set [5] can be described thus: Plasma stability assay. It counts as in vitro ADME, mouse. The conditions noted are these: 25 μM, 37 °C, period of 120 min. The essentials: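 Test compound (DMSO stock) spiked into mouse plasma (pH 7.4) at final 25 μM and incubated at 37 °C. Samples taken at 0, 15, 30, 60, 90 and 120 min, extracted with methanol containing internal standard (5 min shaking), centrifuged, and supernatants analyzed by reversed-phase C18 HPLC (water/acetonitrile + 0.1% formic acid gradient). Controls were procaine, propoxycaine and procainamide at 250 μM.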

Data set [6] deals with LecBPAO1 (Pseudomonas aeruginosa, UniProt Q9HYN5). Nature of the data set: Isothermal titration calorimetry. The class given is binding. The conditions noted are these: ITC, 25 °C, mean. In general terms: Isothermal titration calorimetry measures the heat released or taken up as one component is titrated into another.
For data set [7], the system named is mCherry-expressing P. aeruginosa. Nature of the data set: Bacterial growth by total fluorescence intensity. The class given is cell-based, Pseudomonas aeruginosa. As to conditions: 100 μM, 23 h, vs DMSO control.
Data set [8] deals with T1, LecBPA14. As to conditions: ITC, 25 °C, mean.
The nature of data set [9]: Plasma protein binding. It counts as in vitro ADME, mouse. The conditions noted are these: murine plasma, 100 μM, 37 °C, 2 h.
Data set [10] concerns Hep G2 cells. As to the kind of experiment: MTT assay. It counts as cell-based, human. The conditions noted are these: up to 100 μM, 24 h. The essentials: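 Hep G2 cells grown in DMEM + 10% heat-inactivated FCS (37 °C, 5% CO2) to 75% confluency, then exposed 24 h to compound (0.01–100 μM; DMSO stock diluted in PBS, final 0.1% DMSO). Controls: vehicle, medium, and cells lysed with 0.5% Triton X-100. After two washes, MTT (final 1 mg/mL) for 3 h, then 0.04 M HCl/2-propanol for 15 min at room temperature. A560 read against 670 nm reference; normalized as (A–B)/(C–B) to Triton and vehicle controls.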
(In general: Tetrazolium assays rely on reduction of a dye to a coloured formazan, in cell work by metabolically active cells.)

Entries after “also recorded” stand apart in the source; their conditions may differ.

Chain of LecBPAO1 (Q9HYN5 2-115 limits assumed): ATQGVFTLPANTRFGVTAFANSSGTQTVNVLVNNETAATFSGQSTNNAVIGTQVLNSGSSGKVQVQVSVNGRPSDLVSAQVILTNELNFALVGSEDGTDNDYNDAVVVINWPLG

As to `CO[C@H]1O[C@H](CO)[C@@H](O)[C@H](O)[C@@H]1O` [Compound 1, methyl α-D-mannoside], the “effect on biofilm formation” value in data set [1] was “nonsignificant effect”.
For `COc1ccc(/C=C/C(=O)NC[C@H]2O[C@@H](C)[C@@H](O)[C@@H](O)[C@@H]2O)cc1OC` [Compound 5], the IC50 in data set [2] is 2800 nM.
`Cc1cc(C)c(S(=O)(=O)NC[C@H]2O[C@@H](C)[C@@H](O)[C@@H](O)[C@@H]2O)c(C)c1` [Compound 6]: the “toxicity in a murine pharmacokinetics model” value in data set [3] is listed as “nontoxic”. In addition, the “metabolic stability against liver microsomes and murine plasma” value in [4] is “good metabolic stability”.
`C[C@@H]1O[C@H](CNS(=O)(=O)c2cccs2)[C@@H](O)[C@H](O)[C@@H]1O` [Compound 7]: the “toxicity in a murine pharmacokinetics model” value in data set [3] is given as “nontoxic”. Moreover, the “metabolic stability against liver microsomes and murine plasma” value in [4] is reported as “good metabolic stability”.
Regarding `Cc1oncc1S(=O)(=O)NC[C@H]1O[C@@H](C)[C@@H](O)[C@@H](O)[C@@H]1O` [Compound 17, N-β-L-Fucopyranosylmethyl 5-Methyl-4-isoxazolesulfonamide], the “stability in murine plasma” value in data set [5] is “fully stable”.
With `Cc1cc(S(=O)(=O)NC[C@H]2O[C@@H](C)[C@@H](O)[C@@H](O)[C@@H]2O)c(C)s1` [Compound 22, N-β-L-Fucopyranosylmethyl 2,5-Dimethyl-3-thiophenesulfonamide], in [6], the “-TΔS LecBPAO1” value came to 3.23 kcal/mol and the “ΔH LecBPAO1” value is -11.3 kcal/mol. Also, the “bacterial growth (total fluorescence intensity)” value in [7] is reported as “comparable densities”. For the same compound, the “stability in murine plasma” value in data set [5] is reported as “fully stable”. Besides, in data set [8], the “-TΔS LecBPA14” value is 0.789 kcal/mol and the “ΔH LecBPA14” value was -9.66 kcal/mol.
On to `Cc1ccc(S(=O)(=O)NC[C@H]2O[C@@H](C)[C@@H](O)[C@@H](O)[C@@H]2O)s1` [Compound 23, N-β-L-Fucopyranosylmethyl 5-Methyl-2-thiophenesulfonamide], for which the “stability in murine plasma” value in [5] was “fully stable”.
As to `C[C@@H]1O[C@H](CNS(=O)(=O)c2cc(Cl)c(Cl)s2)[C@@H](O)[C@H](O)[C@@H]1O` [Compound 27, N-β-L-Fucopyranosylmethyl 4,5-Dichloro-2-thiophenesulfonamide], the “stability in murine plasma” value in data set [5] is “fully stable”.
In the case of `C[C@@H]1O[C@H](CNS(=O)(=O)c2ccc(C#Cc3ccccc3)s2)[C@@H](O)[C@H](O)[C@@H]1O` [Compound 29, N-β-L-Fucopyranosylmethyl 5-Phenylethynyl-2-thiophenesulfonamide], the “bacterial growth (total fluorescence intensity)” value in data set [7] is recorded as “comparable densities”. Moreover, the “stability in murine plasma” value in [5] is “fully stable”. Further, the “plasma protein binding (in words)” value in [9] is “highly bound; also recorded: very high plasma protein binding”. Also, the “toxicity to Hep G2 cells (in words)” value in data set [10] is “weak toxicity; also recorded: moderate mammalian cytotoxicity”.
As for `CO[C@@H]1O[C@@H](C)[C@@H](O)[C@@H](O)[C@@H]1O` [Compound 42, methyl α-L-fucoside], in data set [1], the “effect on biofilm formation” value was “nonsignificant effect”.

One may read the IC50 as the point on the concentration scale where inhibition reaches its midpoint.
